Measured values reported in ChEMBL document CHEMBL5108089, “Structure-based discovery of potent inhibitors of Axl: design, synthesis, and biological evaluation” (RSC Med Chem, 2022).
pIC50: −log10 of the molar value. Active and inactive are the calls of the source. The calls are words filed in the database; no cut-off is given here.

Key:
[1] = molecular target: T1, Tyrosine-protein kinase receptor UFO (Homo sapiens, UniProt P30530); test: Inhibition of human Axl using KKSRGDYMTMQIG as substrate incubated for 40 mins in the presence of [gamma33P]ATP by scintillation counting analysis
T1 sequence (P30530 whole entry): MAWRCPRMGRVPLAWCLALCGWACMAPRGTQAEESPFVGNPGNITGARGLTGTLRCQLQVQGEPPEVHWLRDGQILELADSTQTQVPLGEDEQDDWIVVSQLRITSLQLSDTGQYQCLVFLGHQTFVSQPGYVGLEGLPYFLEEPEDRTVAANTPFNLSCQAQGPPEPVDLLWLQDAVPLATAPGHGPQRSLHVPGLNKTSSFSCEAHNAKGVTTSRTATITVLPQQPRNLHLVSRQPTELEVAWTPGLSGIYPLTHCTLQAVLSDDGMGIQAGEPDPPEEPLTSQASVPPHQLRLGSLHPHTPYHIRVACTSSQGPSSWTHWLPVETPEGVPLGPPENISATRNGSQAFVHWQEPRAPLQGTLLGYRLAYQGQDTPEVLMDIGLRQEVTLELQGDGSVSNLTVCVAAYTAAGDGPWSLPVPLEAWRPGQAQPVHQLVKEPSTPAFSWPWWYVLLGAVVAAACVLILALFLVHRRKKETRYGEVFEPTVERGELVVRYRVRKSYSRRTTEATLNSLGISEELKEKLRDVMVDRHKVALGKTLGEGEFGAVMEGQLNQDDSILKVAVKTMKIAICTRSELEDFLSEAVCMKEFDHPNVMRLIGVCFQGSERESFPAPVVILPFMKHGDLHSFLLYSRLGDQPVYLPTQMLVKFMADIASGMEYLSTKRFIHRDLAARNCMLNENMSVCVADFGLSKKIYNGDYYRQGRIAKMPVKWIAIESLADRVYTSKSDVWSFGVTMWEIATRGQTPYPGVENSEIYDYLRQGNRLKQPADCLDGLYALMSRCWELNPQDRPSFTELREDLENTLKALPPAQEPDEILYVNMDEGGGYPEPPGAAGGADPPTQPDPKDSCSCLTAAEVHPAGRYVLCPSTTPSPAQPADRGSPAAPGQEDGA

[2] = Metabolic stability in human liver microsomes assessed as intrinsic clearance preincubated for 10 mins followed by NADPH addition and measured upto 60 mins by LC-MS/MS analysis; type: ADME, Microsome; conditions: time < 70 min, read-out: CLH
[3] = Intrinsic clearance in human; type: ADME
[4] = Intrinsic clearance in rat; type: ADME
[5] = AUC (0 to last) in Sprague-Dawley rat at 5 mg/kg, po measured upto 24 hrs by LC-MS/MS analysis; type: ADME, organism-based; parameters: dose 5 mg/kg, time < 24 hrs, route po; conditions: in vivo
[6] = Cmax in Sprague-Dawley rat at 5 mg/kg, po measured upto 24 hrs by LC-MS/MS analysis; type: ADME, organism-based; parameters: dose 5 mg/kg, time < 24 hrs, route po; conditions: in vivo
[7] = AUC (0 to last) in Sprague-Dawley rat at 1 mg/kg, iv measured upto 24 hrs by LC-MS/MS analysis; type: ADME, organism-based; parameters: dose 1 mg/kg, time < 24 hrs, route iv; conditions: in vivo
MCF7 = test: Antiproliferative activity against human MCF7 cells assessed as inhibition of cell growth incubated for 72 hrs by CCK-8 assay; type: functional
143B = test: Antiproliferative activity against human 143B cells assessed as inhibition of cell growth incubated for 72 hrs by CCK-8 assay; type: functional
SW-620 = test: Antiproliferative activity against human SW620 cells assessed as inhibition of cell growth incubated for 72 hrs by CCK-8 assay; type: functional
ASPC1 = test: Antiproliferative activity against human ASPC1 cells assessed as inhibition of cell growth incubated for 72 hrs by CCK-8 assay; type: functional
Procedure, shortened: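 5000 cells/well. Test compound was titrated from 10 uM and staurosporine control from 1 uM. Values are CC50 and maximum % inhibition.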

CAL-27 = test: Antiproliferative activity against human CAL-27 cells assessed as inhibition of cell growth incubated for 72 hrs by CCK-8 assay; type: functional
CAKI-1 = test: Antiproliferative activity against human CAKI-1 cells assessed as inhibition of cell growth incubated for 72 hrs by CCK-8 assay; type: functional
Raji = test: Antiproliferative activity against human Raji cells assessed as inhibition of cell growth incubated for 72 hrs by CCK-8 assay; type: functional
Procedure, shortened: (§1)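 8000 cells/well. Test compound was serially diluted from a 10 uM top concentration and staurosporine from 1 uM. CC50 and maximum % inhibition are reported.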

SUD4 = test: Antiproliferative activity against human SU-DHL-4 cells assessed as inhibition of cell growth incubated for 72 hrs by CCK-8 assay; type: functional; procedure, shortened: as §1
T-24 = test: Antiproliferative activity against human T24 cells assessed as inhibition of cell growth incubated for 72 hrs by CCK-8 assay; type: functional
RS4-11 = test: Antiproliferative activity against human RS4-11 cells assessed as inhibition of cell growth incubated for 72 hrs by CCK-8 assay; type: functional; procedure, shortened: as §1
MV4-11 = test: Antiproliferative activity against human MV4-11 cells assessed as inhibition of cell growth incubated for 72 hrs by CCK-8 assay; type: functional; procedure, shortened: as §1
[8] = molecular target: Aurora kinase A (Homo sapiens) (UniProt O14965); test: Inhibition of Aurora A (unknown origin) at 1 uM
Sequence of Aurora kinase A (Homo sapiens) (O14965 whole entry): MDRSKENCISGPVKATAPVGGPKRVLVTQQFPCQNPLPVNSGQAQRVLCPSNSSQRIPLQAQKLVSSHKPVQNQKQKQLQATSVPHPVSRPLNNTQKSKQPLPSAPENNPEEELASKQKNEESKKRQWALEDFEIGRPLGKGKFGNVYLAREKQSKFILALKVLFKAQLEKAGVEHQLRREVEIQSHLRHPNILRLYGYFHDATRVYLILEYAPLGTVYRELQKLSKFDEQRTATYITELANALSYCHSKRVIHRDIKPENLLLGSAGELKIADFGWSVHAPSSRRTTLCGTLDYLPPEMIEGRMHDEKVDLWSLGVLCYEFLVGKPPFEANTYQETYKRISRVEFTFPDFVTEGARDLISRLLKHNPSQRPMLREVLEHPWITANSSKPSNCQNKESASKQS

[9] = molecular target: Receptor-type tyrosine-protein kinase FLT3 (Homo sapiens) (UniProt P36888); test: Inhibition of Flt3 (unknown origin) at 1 uM
Sequence of Receptor-type tyrosine-protein kinase FLT3 (Homo sapiens) (P36888 whole entry): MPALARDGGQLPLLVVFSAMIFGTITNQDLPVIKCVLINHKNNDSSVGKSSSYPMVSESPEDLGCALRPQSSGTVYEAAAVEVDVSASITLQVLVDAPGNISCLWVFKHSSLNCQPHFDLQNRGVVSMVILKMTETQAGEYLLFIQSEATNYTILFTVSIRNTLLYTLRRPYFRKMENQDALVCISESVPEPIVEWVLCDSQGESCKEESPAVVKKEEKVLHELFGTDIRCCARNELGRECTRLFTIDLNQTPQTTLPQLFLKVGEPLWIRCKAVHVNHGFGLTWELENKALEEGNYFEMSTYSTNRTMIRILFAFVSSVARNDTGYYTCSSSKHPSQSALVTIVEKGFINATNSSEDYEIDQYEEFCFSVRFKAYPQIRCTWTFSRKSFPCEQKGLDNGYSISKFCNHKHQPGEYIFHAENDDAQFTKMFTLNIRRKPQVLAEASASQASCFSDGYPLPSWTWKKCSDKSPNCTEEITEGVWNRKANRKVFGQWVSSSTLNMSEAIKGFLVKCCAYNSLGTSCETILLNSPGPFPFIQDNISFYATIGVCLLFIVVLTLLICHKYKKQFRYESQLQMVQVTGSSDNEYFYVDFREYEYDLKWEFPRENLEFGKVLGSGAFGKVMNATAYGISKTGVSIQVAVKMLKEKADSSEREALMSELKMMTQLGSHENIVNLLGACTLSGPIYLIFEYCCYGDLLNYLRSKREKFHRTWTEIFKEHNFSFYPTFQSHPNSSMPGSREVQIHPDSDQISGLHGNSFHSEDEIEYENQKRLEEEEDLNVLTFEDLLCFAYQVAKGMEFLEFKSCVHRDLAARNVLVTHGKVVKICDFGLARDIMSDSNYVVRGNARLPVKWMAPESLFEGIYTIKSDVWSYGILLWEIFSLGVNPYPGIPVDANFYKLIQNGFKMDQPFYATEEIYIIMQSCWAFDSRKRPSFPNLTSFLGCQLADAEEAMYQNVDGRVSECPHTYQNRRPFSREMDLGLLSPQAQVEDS

CC(C)n1cnc(-c2ccccc2Nc2nc(Nc3ccc(N(C)C4CCN(C)CC4)cc3)ncc2Cl)n1
pIC50 [1]: 8.30
CLint scaled [2]: 28.7 mL/min/kg
CLint scaled [3]: 12 mL/min/kg
CLint scaled [4]: 33.9 mL/min/kg
AUClast [5]: 1180 ng·h/mL
Cmax [6]: 83.9 ng/mL
AUClast [7]: 422 ng·h/mL
CC50 (MCF7): 5190 nM
CC50 (143B): 1340 nM
CC50 (SW-620): 349 nM
CC50 (ASPC1): 755 nM
CC50 (CAL-27): 107 nM
CC50 (CAKI-1): 493 nM
CC50 (Raji): 4560 nM
CC50 (SUD4): 35.9 nM
CC50 (T-24): 933 nM
CC50 (RS4-11): 138 nM
CC50 (MV4-11): 66 nM
inhibition [8]: Active
inhibition [9]: Active
